From ChEMBL document CHEMBL2380217, “Design, synthesis, and biological evaluation of aminoalkylindole derivatives as cannabinoid receptor ligands with potential for treatment of alcohol abuse” (J Med Chem, 2013)
Active and inactive are the calls of the source. The rule behind the calls is not given here.

Tests used:
Cannabinoid receptor 2 [1] = target: T1, Cannabinoid receptor 2 (Homo sapiens, UniProt P34972); assay: Agonist activity at human CB2 receptor transfected in CHO cells assessed as inhibition of forskolin-stimulated adenylyl cyclase activity at 10 uM after 15 mins by liquid scintillation spectrophotometry; assay type: functional, cell-based
T1 sequence (P34972 whole entry): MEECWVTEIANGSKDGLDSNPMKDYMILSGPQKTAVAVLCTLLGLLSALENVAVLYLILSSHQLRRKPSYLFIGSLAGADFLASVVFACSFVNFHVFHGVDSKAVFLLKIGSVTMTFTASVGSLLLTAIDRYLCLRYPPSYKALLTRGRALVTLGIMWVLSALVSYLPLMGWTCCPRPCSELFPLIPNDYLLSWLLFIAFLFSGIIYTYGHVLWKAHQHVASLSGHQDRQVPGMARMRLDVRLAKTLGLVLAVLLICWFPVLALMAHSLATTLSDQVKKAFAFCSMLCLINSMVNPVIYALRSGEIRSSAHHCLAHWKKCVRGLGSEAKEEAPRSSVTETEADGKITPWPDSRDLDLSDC
Method in brief: (§1)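 Neuro2A-WT (endogenous CB1), CHO-hCB2 or CHO-WT cells, 4 million per well, attached overnight. Labelled 4 h at 37 °C with [3H]adenine 2.5 μCi/mL plus 0.5 mM IBMX. Then 15 min at 37 °C in KRH buffer with 0.5 mM IBMX, 10 μM forskolin, and vehicle (0.2% ethanol) or compound (0.1 nM–10 μM), triplicate. Stopped with HCl; [3H]cAMP isolated on acidic alumina, counted by scintillation. Expressed as % of vehicle cAMP. Antagonist added 5 min before agonist.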

[2] = target: Cannabinoid receptor 1 (Mus musculus) (UniProt P47746); assay: Agonist activity at CB1 receptor in mouse Neuro2a cells assessed as inhibition of forskolin-stimulated adenylyl cyclase activity at 10 uM after 15 mins by liquid scintillation spectrophotometry; assay type: functional, cell-based; method in brief: as §1
Cannabinoid receptor 1 (Mus musculus), sequence (P47746 whole entry): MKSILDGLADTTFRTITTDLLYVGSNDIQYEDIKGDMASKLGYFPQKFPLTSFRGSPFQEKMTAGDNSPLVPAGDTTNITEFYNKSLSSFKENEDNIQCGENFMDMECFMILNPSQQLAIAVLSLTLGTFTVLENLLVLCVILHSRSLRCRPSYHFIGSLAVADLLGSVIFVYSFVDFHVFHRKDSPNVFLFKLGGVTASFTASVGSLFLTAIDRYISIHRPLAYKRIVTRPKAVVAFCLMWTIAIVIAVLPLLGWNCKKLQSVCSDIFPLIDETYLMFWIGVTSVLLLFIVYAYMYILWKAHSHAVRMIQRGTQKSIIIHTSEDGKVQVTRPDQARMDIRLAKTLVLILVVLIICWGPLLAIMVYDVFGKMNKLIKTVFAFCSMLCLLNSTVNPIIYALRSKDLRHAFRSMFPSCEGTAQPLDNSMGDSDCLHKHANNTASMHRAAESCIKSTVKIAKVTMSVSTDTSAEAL

[3] = target: Cannabinoid receptor 2 (Mus musculus) (UniProt P47936); assay: Displacement of [3H]CP-55940 from mouse […] CB2 receptor at 1 uM after 90 mins by scintillation counting analysis; assay type: tissue-based
Cannabinoid receptor 2 (Mus musculus), sequence (P47936 whole entry): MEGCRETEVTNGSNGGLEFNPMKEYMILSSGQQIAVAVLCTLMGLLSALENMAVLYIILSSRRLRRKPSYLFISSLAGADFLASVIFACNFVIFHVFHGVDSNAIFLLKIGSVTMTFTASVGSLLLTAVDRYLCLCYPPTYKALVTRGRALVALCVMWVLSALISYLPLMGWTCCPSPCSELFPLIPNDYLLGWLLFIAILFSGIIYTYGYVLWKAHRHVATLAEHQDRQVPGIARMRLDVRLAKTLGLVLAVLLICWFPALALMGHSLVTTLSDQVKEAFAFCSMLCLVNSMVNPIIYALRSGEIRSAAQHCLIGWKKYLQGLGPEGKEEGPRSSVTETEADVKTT
Method in brief: (§2)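 Buffer: 50 mM Tris, 0.05% BSA, 0.1% ethanol; triplicate. Non-specific binding with 10 μM WIN-55,212-2. Bound ligand collected by GF/B filtration and counted by liquid scintillation. Specific binding expressed as % of that without competitor.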

[4] = target: Cannabinoid receptor 1 (Mus musculus) (UniProt P47746); assay: Displacement of [3H]CP-55940 from mouse brain CB1 receptor at 1 uM after 90 mins by scintillation counting analysis; assay type: tissue-based; method in brief: as §2
Mus musculus [5] = assay: Inhibition of ethyl alcohol-induced conditioned place preference in Swiss mouse at 10 mg/kg, ip administered 1 hr prior to ethyl alcohol pairing; assay type: functional, organism-based; design: dose 10 mg/kg
Method in brief: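 Male NIH Swiss mice in 3-compartment chambers. 30-min pre-test to find preferred side. Then Mon–Thu daily: saline in the preferred side (30 min) and, ~4 h later, 2 g/kg ethanol in the non-preferred side (30 min). Compound 10 mg/kg given 1 h before each ethanol pairing. Friday post-test; score = post minus pre time on the ethanol side. One-way ANOVA with Tukey.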

Mus musculus [6] = assay: Toxicity in Swiss mouse assessed as reduction in body weight at 10 mg/kg, ip for 10 days; assay type: organism-based; design: dose 10 mg/kg, route intraperitoneal; conditions: in vivo, 240 h
Method in brief: (§3)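 Male NIH Swiss mice in a two-bottle home-cage choice, 10% (v/v) ethanol vs water, 24 h access. Intake read twice weekly and bottle positions switched. Preference = ethanol/total fluid × 100. After stable baseline (<10% variation over 3 days), 10 mg/kg i.p. daily for 10 days. Vehicle: 8% Tween/92% water, given for 10 days. Body weight tracked.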

Mus musculus [7] = assay: Toxicity in Swiss mouse assessed as alteration in total fluid intake at 10 mg/kg, ip for 10 days; assay type: organism-based; design: dose 10 mg/kg, route intraperitoneal; conditions: in vivo, 240 h; method in brief: as §3
Mus musculus [8] = assay: Reduction in ethyl alcohol preference in Swiss mouse at 10 mg/kg, ip for 10 days; assay type: functional, organism-based; design: dose 10 mg/kg; method in brief: as §3
Mus musculus [9] = assay: Antagonist activity at CB1 receptor in Swiss mouse assessed as reduction in hypothermic effect at 10 mg/kg, ip administered 30 mins prior to JWH-073 addition; assay type: functional, organism-based; design: dose 10 mg/kg
Method in brief: (§4)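 Male NIH Swiss mice (25–30 g) with glass-encapsulated radiotelemetry probes implanted in the peritoneal cavity; at least 7 days of recovery, housed singly. Baseline recorded for at least 1 hr, then i.p. injection of drug or vehicle. […] Groups of 4–8. One-way ANOVA with Tukey.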

CHO = assay: Effect on adenylyl cyclase activity in wild type CHO cells at 10 uM; assay type: cell-based; conditions: Cricetulus griseus; method in brief: as §1
[10] = target: Cannabinoid receptor 1 (Mus musculus) (UniProt P47746); assay: Antagonist activity at CB1 receptor in mouse Neuro2a cells assessed as forskolin-stimulated adenylyl cyclase activity at 1 uM after 15 mins by liquid scintillation spectrophotometry in presence of JWH-073; assay type: functional, cell-based; method in brief: as §1
Cannabinoid receptor 2 [11] = target: T1, Cannabinoid receptor 2; assay: Agonist activity at human CB2 receptor transfected in CHO cells assessed as inhibition of forskolin-stimulated adenylyl cyclase activity after 15 mins by liquid scintillation spectrophotometry; assay type: functional, cell-based; method in brief: as §1
Cannabinoid receptor 1 = Cannabinoid receptor 1 (Mus musculus, UniProt P47746); assay: Agonist activity at CB1 receptor in mouse Neuro2a cells assessed as inhibition of forskolin-stimulated adenylyl cyclase activity after 15 mins by liquid scintillation spectrophotometry; assay type: functional, cell-based
Cannabinoid receptor 1, sequence (P47746 whole entry): as the sequence (P47746 whole entry) above
Method in brief: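 Neuro2A cells with endogenous CB1, plated overnight to 80–90% confluency, labelled 4 h at 37 °C with [3H]adenine (2.5 μCi/mL) plus 0.5 mM IBMX. Then 15 min at 37 °C in Krebs Ringer HEPES with 0.5 mM IBMX, 10 μM forskolin and compound (0.1 nM–10 μM; 10 μM for the screen) or 0.2% ethanol vehicle, in triplicate. HCl stop, alumina column. [3H]cAMP is given as % of vehicle.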

Mus musculus [12] = assay: Agonist activity at CB1 receptor in Swiss mouse assessed as hypothermic effect at 10 mg/kg, ip; assay type: functional, organism-based; design: dose 10 mg/kg; method in brief: as §4

| SMILES | inhibition (Cannabinoid receptor 2 [1]) | inhibition [2] | Activity [3] | Activity [4] | other results |
| --- | --- | --- | --- | --- | --- |
| CCCCn1cc(C(=O)c2ccc(F)cc2)c2cccc(OC)c21 | 38% | 45% | 99% | 84% |  |
| CCCCn1cc(C(=O)Cc2ccc(OC)cc2)c2cccc(OC)c21 |  |  | 64% | 38% |  |
| CCCCn1cc(C(=O)Cc2ccc(F)cc2)c2cccc(OC)c21 | 22% | -4% | 80% | 55% |  |
| CCCCn1cc(C(=O)Cc2ccccc2)c2cccc(O)c21 |  |  | 20% | 21% |  |
| COc1cccc2c(C(=O)c3cccc4ccccc34)cn(CCN3CCOCC3)c12 | 37% | 39% | 100% | 100% |  |
| CCCCn1cc(-c2ccc3ccccc3c2)c2cccc(OC)c21 | 20.8% | 16% | 91% | 82% | Activity (Mus musculus [5]): Active; Activity (Mus musculus [6]): Non-toxic; Activity (Mus musculus [7]): Toxic; Activity (Mus musculus [8]): Active; Activity (Mus musculus [9]): Active; Activity (CHO): inactive; Activity [10]: Active |
| CCCCn1cc(C(=O)Cc2ccc(F)c(F)c2)c2cccc(OC)c21 |  |  | 80% | 41% |  |
| CCCCn1cc(C(=O)Cc2ccccc2)c2cccc(OC)c21 | 16% | 34% | 91% | 69% |  |
| CCCCn1cc(C(=O)c2cccc3ccccc23)c2cccc(O)c21 | 38% | 55% | 90% | 99% | Ki (Cannabinoid receptor 2 [11]): 78.3 nM; IC50 (Cannabinoid receptor 1): 225 nM; Ki (Cannabinoid receptor 1): 24.2 nM |
| CCCCn1cc(C(=O)Cc2cccc3ccccc23)c2cccc(O)c21 |  |  | 21% | 37% |  |
| CCCCn1cc(C(=O)c2cccc3ccccc23)c2cccc(OC)c21 | 52% | 51% | 100% | 93% |  |
| CCCCn1cc(C(=O)Cc2cccc3ccccc23)c2cccc(OC)c21 |  | 34% | 91% | 81% |  |
| CCCCn1cc(C(=O)Cc2ccc(F)cc2)c2cccc(CC)c21 |  |  | 88% | 63% |  |
| CCCCn1cc(C(=O)Cc2cccc(F)c2)c2cccc(OC)c21 |  |  | 91% | 63% |  |
| CCCCn1cc(C(=O)c2cccc3ccccc23)c2cc(OC)ccc21 | 31% | 47% | 90% | 90% |  |
| CCCCCCC(C)(C)c1ccc([C@@H]2C[C@H](O)CC[C@H]2CCCO)c(O)c1 |  | 45% |  |  |  |
| CCCCn1cc(C(=O)c2cccc3ccccc23)c2ccccc21 |  |  |  |  | Activity (Mus musculus [12]): Active; Ki (Cannabinoid receptor 2 [11]): 9.8 nM; Ki (Cannabinoid receptor 1): 12.9 nM |
| CCCCn1cc(C(=O)c2cccc3ccccc23)c2cc(O)ccc21 | 37% | 39% | 91% | 97% |  |
| CCCCn1cc(C(=O)Cc2ccc(O)cc2)c2cccc(O)c21 |  |  | 10% | 10% |  |
| CCCCn1cc(C(=O)Cc2cccc(F)c2F)c2cccc(OC)c21 | -6% | 35% | 97% | 80% |  |
| CC1=CC[C@@H]2[C@@H](C1)c1c(O)cc(CC#CCCCNS(C)(=O)=O)cc1OC2(C)C |  |  |  |  | Activity [10]: Active |
| CCCCn1cc(-c2cccc3ccccc23)c2cccc(OC)c21 | 37% | 39% | 97% | 98% |  |
| Cc1c(C(=O)NN2CCCCC2)nn(-c2ccc(Cl)cc2Cl)c1-c1ccc(Cl)cc1 [RIMONABANT] |  |  |  |  | Activity (Mus musculus [5]): Active; Activity (Mus musculus [6]): Toxic; Activity (Mus musculus [7]): Toxic; Activity (Mus musculus [8]): Active |
| CCCCn1cc(Cc2cccc3ccccc23)c2cccc(OC)c21 | 33% | 18% | 97% | 90% | Activity (Mus musculus [5]): Active; Activity (Mus musculus [6]): Non-toxic; Activity (Mus musculus [7]): Toxic; Activity (Mus musculus [8]): Active; Activity (Mus musculus [9]): Active; Activity (CHO): inactive; Activity [10]: Active |
| CCCCn1cc(C(=O)Cc2ccc(F)cc2)c2cccc(O)c21 |  |  | 10% | 29% |  |
| CCCCn1cc(C(=O)Cc2ccccc2F)c2cccc(OC)c21 | 1% | 45% | 99% | 84% |  |
